According to ChEMBL document CHEMBL3792365, “Dioxol and dihydrodioxin analogs of 2- and 3-phenylacetonitriles as potent anti-cancer agents with nanomolar activity against a variety of human cancer cells” (2016):
Calls of active or inactive are those of the source. No cut-off for these calls is given here.

How the values were obtained:
[1] = system: SK-MEL-5; experiment: Growth inhibition of human SK-MEL-5 cells after 48 hrs by sulforhodamine B assay; format: functional; conditions: SK-MEL-5, 48 h
In short: (§1)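 Five-dose concentration series run across a panel of 60 human tumour cell lines. GI50 is taken as the drug concentration giving a 50% reduction in net protein increase relative to untreated control cells.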

[2] = Growth inhibition of human SNB19 cells after 48 hrs by sulforhodamine B assay; format: functional; conditions: SNB-19, 48 h; in short: as §1
[3] = system: M14; experiment: Growth inhibition of human M14 cells after 48 hrs by sulforhodamine B assay; format: functional; conditions: M14, 48 h
In short: (§2)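 Five-dose testing against a 60-line human tumor cell panel. GI50 is the drug concentration giving a 50% reduction in net protein increase relative to untreated control cells.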

[4] = Growth inhibition of human COLO205 cells after 48 hrs by sulforhodamine B assay; format: functional; conditions: COLO 205, 48 h; in short: as §2
[5] = Growth inhibition of human Hs 578T cells after 48 hrs by sulforhodamine B assay; format: functional; in short: as §2
[6] = system: SK-MEL-28; experiment: Growth inhibition of human SK-MEL-28 cells after 48 hrs by sulforhodamine B assay; format: functional; conditions: SK-MEL-28, 48 h; in short: as §1
[7] = system: A549; experiment: Growth inhibition of human A549/ATCC cells after 48 hrs by sulforhodamine B assay; format: functional; conditions: A549, 48 h; in short: as §2
[8] = Growth inhibition of human RPMI8226 cells after 48 hrs by sulforhodamine B assay; format: functional; conditions: RPMI-8226, 48 h; in short: as §1
[9] = Growth inhibition of human UACC62 cells after 48 hrs by sulforhodamine B assay; format: functional; conditions: UACC-62, 48 h
In short: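 Five-dose testing across the 60-line human tumour cell panel. GI50 is the drug concentration that gives a 50% reduction in net protein increase relative to control cells.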

[10] = system: A498; experiment: Growth inhibition of human A498 cells after 48 hrs by sulforhodamine B assay; format: functional; conditions: A498, 48 h; in short: as §2
[11] = Growth inhibition of human SNB75 cells after 48 hrs by sulforhodamine B assay; format: functional; conditions: SNB-75, 48 h; in short: as §1
[12] = Growth inhibition of human Caki1 cells after 48 hrs by sulforhodamine B assay; format: functional; conditions: CAKI-1, 48 h; in short: as §2
[13] = system: SR; experiment: Growth inhibition of human SR cells after 48 hrs by sulforhodamine B assay; format: functional; in short: as §1
[14] = Growth inhibition of human SKOV3 cells after 48 hrs by sulforhodamine B assay; format: functional; conditions: SK-OV-3, 48 h; in short: as §1
[15] = system: SK-MEL-2; experiment: Growth inhibition of human SK-MEL-2 cells after 48 hrs by sulforhodamine B assay; format: functional; conditions: SK-MEL-2, 48 h; in short: as §1
[16] = Growth inhibition of human SW620 cells after 48 hrs by sulforhodamine B assay; format: functional; conditions: SW-620, 48 h; in short: as §1
[17] = system: MDA-MB-435; experiment: Growth inhibition of human MDA-MB-435 cells after 48 hrs by sulforhodamine B assay; format: functional; conditions: MDA-MB-435, 48 h; in short: as §2
[18] = Growth inhibition of human NCI-ADR-RES cells after 48 hrs by sulforhodamine B assay; format: functional; in short: as §1
[19] = Growth inhibition of human SF539 cells after 48 hrs by sulforhodamine B assay; format: functional; conditions: SF-539, 48 h; in short: as §1
[20] = system: ACHN; experiment: Growth inhibition of human ACHN cells after 48 hrs by sulforhodamine B assay; format: functional; in short: as §2
[21] = target: T1, Tubulin (Homo sapiens) (UniProt P68371+Q9H4B7+P0DPH7+P68366+Q13509+Q71U36+P04350+Q3ZCM7+P07437+P68363+Q9BQE3+Q6PEY2+Q13885+Q9BVA1+Q9BUF5); experiment: Inhibition of tubulin polymerization (unknown origin) in rapid phase assessed as polymerization rate at 10 uM (reference value: 8.6 +/- 0.4 x 10^-4AU/sec); format: protein-complex assay
[22] = target: T1, Tubulin (Homo sapiens); experiment: Induction of tubulin depolymerization (unknown origin) in slow phase assessed as depolymerization rate at 10 uM (reference value: 1.3 +/- 0.1 10^-5AU/sec); format: protein-complex assay
[23] = target: T1, Tubulin (Homo sapiens); experiment: Inhibition of tubulin polymerization (unknown origin) in rapid phase assessed as polymerization rate at 100 uM (reference value: 8.6 +/- 0.4 x 10^-4AU/sec); format: protein-complex assay
[24] = target: T1, Tubulin (Homo sapiens); experiment: Inhibition of tubulin polymerization (unknown origin) in rapid phase; format: protein-complex assay
[25] = Growth inhibition of human LOXIMVI cells after 48 hrs by sulforhodamine B assay; format: functional; conditions: LOX IMVI; in short: as §2
[26] = target: T1, Tubulin (Homo sapiens); experiment: Induction of tubulin depolymerization (unknown origin) in slow phase assessed as depolymerization rate at 100 uM (reference value: 1.3 +/- 0.1 10^-5AU/sec); format: protein-complex assay
[27] = target: T1, Tubulin (Homo sapiens); experiment: Induction of tubulin depolymerization (unknown origin) in slow phase; format: protein-complex assay
[28] = target: T1, Tubulin (Homo sapiens); experiment: Induction of tubulin depolymerization (unknown origin) in slow phase assessed as depolymerization rate at 10 to 100 uM; format: protein-complex assay
[29] = system: HT-29; experiment: Growth inhibition of human HT-29 cells after 48 hrs by sulforhodamine B assay; format: functional; conditions: HT-29, 48 h; in short: as §2
[30] = system: K562; experiment: Growth inhibition of human K562 cells after 48 hrs by sulforhodamine B assay; format: functional; conditions: K562, 48 h; in short: as §2
[31] = target: T1, Tubulin (Homo sapiens); experiment: Inhibition of tubulin polymerization (unknown origin) in rapid phase assessed as polymerization rate at 10 to 100 uM; format: protein-complex assay

Compound | GI50 [1] | GI50 [2] | GI50 [3] | GI50 [4] | GI50 [5] | GI50 [6] | GI50 [7] | GI50 [8] | GI50 [9] | GI50 [10] | GI50 [11] | GI50 [13] | GI50 [14] | GI50 [15] | GI50 [16] | GI50 [17] | GI50 [18] | GI50 [19] | GI50 [20] | GI50 [25] | also measured
COc1ccc(/C(C#N)=C/c2ccc3c(c2)OCCO3)cc1 | 3540 nM | > 100000 nM | 3870 nM | > 100000 nM | > 100000 nM | > 100000 nM | 21700 nM | > 100000 nM | 8680 nM | > 100000 nM | 21900 nM | 2760 nM | > 100000 nM | 36800 nM | 3930 nM | 510 nM | 4450 nM | 73100 nM | > 100000 nM |  | GI50 [12]: > 100000 nM
COc1cc(/C(C#N)=C/c2ccc3c(c2)OCCO3)cc(OC)c1OC | 30 nM | 190 nM | 30 nM | 120 nM | 70 nM | 60 nM | 60 nM | 60 nM | 30 nM | 30 nM | 30 nM | 60 nM | 40 nM |  | 40 nM | 20 nM | 30 nM | 20 nM | 80 nM | 60 nM | Activity [21]: 6.9 ×10⁻⁴ AU/sec; Activity [22]: 1.6 ×10⁻⁵ AU/sec; Activity [23]: 2 ×10⁻⁴ AU/sec; GI50 [12]: 50 nM; inhibition [24]: Dose-dependent effect; Activity [26]: 3.2 ×10⁻⁵ AU/sec; Activity [27]: Dose-dependent effect
N#C/C(=C\c1cc2ccccc2s1)c1ccc2c(c1)OCO2 | 60 nM | 230 nM | 40 nM | 30 nM | 80 nM | 240 nM | 90 nM | 190 nM | 60 nM | 30 nM | 20 nM | 30 nM | 60 nM | 40 nM | 50 nM | 20 nM | 40 nM | 40 nM | 60 nM | 50 nM | Activity [28]: inactive; GI50 [29]: 30 nM; GI50 [30]: 40 nM; GI50 [12]: 50 nM; inhibition [31]: inactive
COc1ccc(/C=C(\C#N)c2ccc3c(c2)OCO3)cc1 | 210 nM | 750 nM | 120 nM | 140 nM | 460 nM | 450 nM | 270 nM | 490 nM | 590 nM | 200 nM |  | 50 nM | 400 nM | 210 nM | 120 nM | 30 nM | 80 nM | 250 nM | 520 nM | 570 nM | GI50 [29]: 60 nM; Activity [21]: 8 ×10⁻⁴ AU/sec; GI50 [30]: 40 nM; Activity [22]: 1.8 ×10⁻⁵ AU/sec; Activity [23]: 8.9 ×10⁻⁴ AU/sec; Activity [26]: 2 ×10⁻⁵ AU/sec
COc1ccc(/C=C(\C#N)c2ccc3c(c2)OCO3)c(OC)c1 | 2580 nM | 6950 nM | 1320 nM | 1590 nM | 3620 nM | 4470 nM | 2650 nM | 3230 nM | 2320 nM | 1330 nM |  | 530 nM | 2750 nM | 720 nM | 1230 nM | 300 nM | 2410 nM | 1610 nM | 4920 nM | 5330 nM | GI50 [29]: 710 nM; GI50 [30]: 390 nM
COc1ccc(/C(C#N)=C/c2ccc3c(c2)OCCO3)cc1OC | 840 nM | 4080 nM | 1630 nM | 2770 nM | 5560 nM | 4590 nM | 4120 nM | 4810 nM | 1040 nM | 1350 nM | 2160 nM | 930 nM | 3240 nM | 1840 nM | 1040 nM | 260 nM | 1520 nM | 2560 nM | 7610 nM | 4920 nM | GI50 [12]: 2920 nM
COc1ccc(/C=C(\C#N)c2ccc3c(c2)OCO3)c2ccccc12 | 1520 nM | 4240 nM | 1680 nM | 1610 nM | 2630 nM | 4520 nM | 2650 nM | 3850 nM | 1510 nM | 410 nM | 1140 nM | 5440 nM | 2350 nM | 2900 nM | 720 nM | 310 nM | 1650 nM | 1580 nM | 4240 nM | 3960 nM | GI50 [29]: 1600 nM; GI50 [30]: 530 nM; GI50 [12]: 2060 nM
N#C/C(=C\c1cccc2ccccc12)c1ccc2c(c1)OCO2 | 3200 nM | 6290 nM | 3130 nM | 2580 nM | 3540 nM | 5840 nM | 5000 nM | 4490 nM | 2630 nM | 1170 nM | 2450 nM | 1600 nM | 3580 nM | 3180 nM | 3720 nM | 430 nM | 2520 nM | 2710 nM | 4520 nM | 4220 nM | GI50 [29]: 3020 nM; GI50 [30]: 790 nM; GI50 [12]: 4180 nM
